# Results taken from ChEMBL document CHEMBL4613292, “5,6-Dihydroxypyrimidine Scaffold to Target HIV-1 Nucleocapsid Protein” (ACS Med Chem Lett, 2020).
# Calls of active or inactive are those of the source. The calls are words filed in the database; no cut-off is given here.
# Test system: not listed separately
# Test: Oral bioavailability in C57BL/6 mouse at 5 mg/kg administered as single dose measured up to 24 hrs by LC-MS/MS analysis
# Type: ADME, organism-based
# Settings: in vivo
# Method in brief: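 C57BL/6 mice were dosed 5 mg/kg orally, with a 2 mg/kg iv reference arm. Plasma was sampled at eight time points up to 24 h.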
row,SMILES,bioavailability [%]
1,C[C@@H](NC(=O)c1nc(-c2nccc3ccccc23)nc(O)c1O)C1CCCCC1,26

# Test system: not listed separately
# Test: (§1) Selectivity index, ratio of CC50 for human HeLa cells assessed as reduction in cell viability to EC50 for wild-type HIV1 NL4-3 infected in human TZM-bl cells infected with supernatants from virus-infected human MT2 cells treated with compound for 48 to 72 hrs assessed as reduction in viral replication after 2 days by bright Glo-luciferase reporter gene assay based BiCycle assay
# Type: toxicity
# Settings: read-out: Ratio CC50/EC50
# Method in brief: (§2)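 Selectivity index is CC50 from the respective cytotoxicity assay (HeLa or PBMC) divided by EC50 from the two-round MT-2/TZM-bl NL4-3 assay.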
row,SMILES,selectivity ratio
1,O=C(NCC1CCCCC1)c1nc(-c2ccccn2)nc(O)c1O,3
2,C[C@@H](NC(=O)c1nc(-c2nccc3ccccc23)nc(O)c1O)C1CCCCC1,21

# Molecular target: Human immunodeficiency virus type 1 integrase (Human immunodeficiency virus 1) (UniProt Q7ZJM1)
# Test: Inhibition of wild type recombinant HIV1 His6-tagged integrase expressed in Escherichia coli BL21 using 18 nucleotide 3'-biotin labeled DNA acceptor as substrate upto 10 uM preincubated for 1 hr followed by substrate addition and further incubated for 90 mins in presence of recombinant LEDGF/p75 by HTRF assay
# Settings: not given
# Human immunodeficiency virus type 1 integrase (Human immunodeficiency virus 1), sequence (Q7ZJM1 as listed by the source): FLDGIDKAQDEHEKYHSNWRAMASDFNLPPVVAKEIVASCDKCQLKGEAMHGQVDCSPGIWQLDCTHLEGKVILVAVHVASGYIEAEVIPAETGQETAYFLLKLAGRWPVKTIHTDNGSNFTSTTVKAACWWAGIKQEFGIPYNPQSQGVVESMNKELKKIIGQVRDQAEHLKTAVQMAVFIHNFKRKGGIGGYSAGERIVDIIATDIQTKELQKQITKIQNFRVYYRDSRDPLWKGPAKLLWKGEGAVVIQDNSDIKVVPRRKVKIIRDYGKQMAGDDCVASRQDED
row,SMILES,inhibition
1,O=C(NCC1CCCCC1)c1nc(-c2ccccn2)nc(O)c1O,inactive
2,C[C@@H](NC(=O)c1nc(-c2nccc3ccccc23)nc(O)c1O)C1CCCCC1,inactive

# Test system: Human immunodeficiency virus 1
# Test: Antiviral activity against INI-resistant HIV1 11845
# Type: functional, organism-based
# Settings: Human immunodeficiency virus 1, 11845
row,SMILES,EC50 [µM]
1,C[C@@H](NC(=O)c1nc(-c2nccc3ccccc23)nc(O)c1O)C1CCCCC1,0.09

# Molecular target: Voltage-gated inwardly rectifying potassium channel KCNH2 (Homo sapiens, UniProt Q12809)
# Test: Displacement of Tracer Red from human ERG measured after 4 hrs by fluorescence polarization assay
# Settings: not given
# Voltage-gated inwardly rectifying potassium channel KCNH2, sequence (Q12809 whole entry): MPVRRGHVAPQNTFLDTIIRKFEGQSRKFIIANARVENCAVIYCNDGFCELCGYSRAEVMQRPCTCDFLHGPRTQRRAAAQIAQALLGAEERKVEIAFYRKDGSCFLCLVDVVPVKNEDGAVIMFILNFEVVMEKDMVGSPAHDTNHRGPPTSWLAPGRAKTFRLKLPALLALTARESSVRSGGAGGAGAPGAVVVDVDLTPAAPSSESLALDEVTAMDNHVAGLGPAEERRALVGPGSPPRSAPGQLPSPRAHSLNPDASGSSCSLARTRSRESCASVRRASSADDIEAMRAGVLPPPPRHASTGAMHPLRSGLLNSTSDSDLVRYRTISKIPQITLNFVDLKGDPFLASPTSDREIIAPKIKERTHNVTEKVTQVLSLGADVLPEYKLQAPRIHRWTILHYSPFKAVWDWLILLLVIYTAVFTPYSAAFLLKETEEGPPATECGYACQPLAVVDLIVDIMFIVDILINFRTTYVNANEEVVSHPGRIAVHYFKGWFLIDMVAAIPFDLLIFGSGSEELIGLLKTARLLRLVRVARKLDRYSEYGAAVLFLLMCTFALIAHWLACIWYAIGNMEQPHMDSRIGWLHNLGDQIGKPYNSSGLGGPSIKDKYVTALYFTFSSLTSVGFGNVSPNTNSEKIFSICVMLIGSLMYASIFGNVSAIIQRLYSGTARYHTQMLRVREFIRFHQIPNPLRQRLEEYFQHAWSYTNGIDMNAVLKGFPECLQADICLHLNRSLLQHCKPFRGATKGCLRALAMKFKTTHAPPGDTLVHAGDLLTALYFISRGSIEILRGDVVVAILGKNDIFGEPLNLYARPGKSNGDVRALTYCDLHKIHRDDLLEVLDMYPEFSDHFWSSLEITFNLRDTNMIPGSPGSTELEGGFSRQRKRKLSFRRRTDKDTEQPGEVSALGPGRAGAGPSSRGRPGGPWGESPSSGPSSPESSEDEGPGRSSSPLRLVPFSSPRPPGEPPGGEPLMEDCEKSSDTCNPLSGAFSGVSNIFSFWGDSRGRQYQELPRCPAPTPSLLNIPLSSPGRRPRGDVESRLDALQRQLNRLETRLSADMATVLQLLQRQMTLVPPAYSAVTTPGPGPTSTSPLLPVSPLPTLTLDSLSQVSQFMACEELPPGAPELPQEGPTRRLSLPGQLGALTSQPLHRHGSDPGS
row,SMILES,IC50 [µM]
1,C[C@@H](NC(=O)c1nc(-c2nccc3ccccc23)nc(O)c1O)C1CCCCC1,> 30

# Test system: Human immunodeficiency virus 1
# Test: (§3) Ratio of IC50 for NRTI-resistant HIV1 7401 Nucleocapsid protein (11 to 55 residues) using Alexa488-5'-cTAR-3'-Dabcyl oligonucleotide as substrate to IC50 for HIV1 Nucleocapsid protein (11 to 55 residues) assessed as reduction in NC-induced cTAR DNA destabilization by measuring intrinsic fluorescence using Alexa488-5'-cTAR-3'-Dabcyl oligonucleotide as substrate at 20 degree C incubated for 15 mins by fluorescence assay
# Settings: not given
row,SMILES,Ratio IC50
1,C[C@@H](NC(=O)c1nc(-c2nccc3ccccc23)nc(O)c1O)C1CCCCC1,1.3

# Test system: Human immunodeficiency virus 1
# Test: as §3, with “NNRTI-resistant” for “NRTI-resistant”, “12231” for “7401”
# Settings: not given
row,SMILES,Ratio IC50
1,C[C@@H](NC(=O)c1nc(-c2nccc3ccccc23)nc(O)c1O)C1CCCCC1,2

# Test system: not listed separately
# Test: Half life in mouse plasma at 3 uM by LC-MS/MS analysis
# Type: ADME, cell-free
# Settings: not given
row,SMILES,half-life at 3 µM [h]
1,C[C@@H](NC(=O)c1nc(-c2nccc3ccccc23)nc(O)c1O)C1CCCCC1,3.7

# Test system: Human immunodeficiency virus 1
# Test: as §3, with “PI-resistant” for “NRTI-resistant”, “11808” for “7401”
# Settings: not given
row,SMILES,Ratio IC50
1,C[C@@H](NC(=O)c1nc(-c2nccc3ccccc23)nc(O)c1O)C1CCCCC1,1.6

# Molecular target: Cytochrome P450 2D6 (Homo sapiens, UniProt P10635)
# Test: Inhibition of human microsomal CYP2D6 expressed in baculovirus infected insect cells using luciferin-ME as substrate preincubated with enzyme/substrate mixture for 30 mins followed by further incubation with NADPH for 30 mins by CYP450 luciferase Glo assay
# Type: ADME
# Settings: not given
# Cytochrome P450 2D6, sequence (P10635 whole entry): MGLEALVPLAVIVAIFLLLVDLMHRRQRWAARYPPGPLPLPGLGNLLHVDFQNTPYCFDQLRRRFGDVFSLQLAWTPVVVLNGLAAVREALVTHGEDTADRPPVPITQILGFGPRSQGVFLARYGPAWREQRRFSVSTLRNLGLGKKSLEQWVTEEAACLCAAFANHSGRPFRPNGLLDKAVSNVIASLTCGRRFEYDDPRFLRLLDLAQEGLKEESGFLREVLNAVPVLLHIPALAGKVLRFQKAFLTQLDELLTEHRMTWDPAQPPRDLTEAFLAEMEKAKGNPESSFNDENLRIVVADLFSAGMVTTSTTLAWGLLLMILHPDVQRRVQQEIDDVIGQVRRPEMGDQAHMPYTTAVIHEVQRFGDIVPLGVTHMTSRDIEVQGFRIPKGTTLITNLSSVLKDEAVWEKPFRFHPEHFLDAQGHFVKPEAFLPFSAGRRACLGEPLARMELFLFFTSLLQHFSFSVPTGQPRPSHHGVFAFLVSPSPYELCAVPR
row,SMILES,IC50 [µM]
1,C[C@@H](NC(=O)c1nc(-c2nccc3ccccc23)nc(O)c1O)C1CCCCC1,> 30

# Test system: not listed separately
# Test: Inhibition of HIV1 Nucleocapsid protein (11 to 55 residues) assessed as reduction in NC-induced cTAR DNA destabilization by measuring intrinsic fluorescence using Alexa488-5'-cTAR-3'-Dabcyl oligonucleotide as substrate at 20 degree C incubated for 15 mins by fluorescence assay
# Set-up: species or system Human immunodeficiency virus 1
# Settings: read-out: IC50
# Method in brief: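 Fluorescence NC-inhibition assay following destabilisation of cTAR DNA, the complement of the HIV-1 transactivation response element, dual-labelled with Alexa488 dye and Dabcyl quencher. NC protein at 1 μM, so the lowest measurable IC50 is 0.5 μM.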
row,SMILES,IC50 [µM]
1,O=C(NCC1CCCCC1)c1nc(-c2ccccn2)nc(O)c1O,167
2,C[C@@H](NC(=O)c1nc(-c2nccc3ccccc23)nc(O)c1O)C1CCCCC1,4

# Test system: Human immunodeficiency virus 1
# Test: Antiviral activity against NNRTI-resistant HIV1 12231
# Type: functional, organism-based
# Settings: Human immunodeficiency virus 1, 12231
row,SMILES,EC50 [µM]
1,C[C@@H](NC(=O)c1nc(-c2nccc3ccccc23)nc(O)c1O)C1CCCCC1,0.21

# Test system: Human immunodeficiency virus 1
# Test: Antiviral activity against PI-resistant HIV1 11808
# Type: functional, organism-based
# Settings: Human immunodeficiency virus 1, 11808
row,SMILES,EC50 [µM]
1,C[C@@H](NC(=O)c1nc(-c2nccc3ccccc23)nc(O)c1O)C1CCCCC1,0.16

# Test system: not listed separately
# Test: Half life in human hepatocytes at 3 uM by LC-MS/MS analysis
# Type: ADME, cell-based, Hepatocyte
# Settings: not given
row,SMILES,half-life at 3 µM [h]
1,C[C@@H](NC(=O)c1nc(-c2nccc3ccccc23)nc(O)c1O)C1CCCCC1,2.6

# Molecular target: T1, Cytochrome P450 1A2 (Homo sapiens, UniProt P05177)
# T1 sequence (P05177 whole entry): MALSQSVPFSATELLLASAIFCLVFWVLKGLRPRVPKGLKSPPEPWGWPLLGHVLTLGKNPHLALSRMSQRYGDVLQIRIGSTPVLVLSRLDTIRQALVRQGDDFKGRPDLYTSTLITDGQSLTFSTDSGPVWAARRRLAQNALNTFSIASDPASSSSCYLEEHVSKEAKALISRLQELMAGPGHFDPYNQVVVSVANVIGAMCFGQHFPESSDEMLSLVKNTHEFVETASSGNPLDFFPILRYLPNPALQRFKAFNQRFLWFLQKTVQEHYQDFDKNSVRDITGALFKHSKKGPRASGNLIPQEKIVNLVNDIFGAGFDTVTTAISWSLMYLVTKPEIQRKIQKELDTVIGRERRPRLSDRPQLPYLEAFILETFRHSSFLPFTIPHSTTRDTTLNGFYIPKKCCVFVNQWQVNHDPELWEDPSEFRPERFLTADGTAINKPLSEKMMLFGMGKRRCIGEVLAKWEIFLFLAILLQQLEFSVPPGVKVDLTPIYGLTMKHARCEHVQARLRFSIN
# Test: Inhibition of human microsomal CYP1A2 expressed in baculovirus infected insect cells using luciferin-1A2 as substrate preincubated with enzyme-substrate mixture for 30 mins followed by further incubation with NADPH for 30 mins by CYP450 luciferase Glo assay
# Type: ADME
# Settings: not given
row,SMILES,IC50 [µM]
1,C[C@@H](NC(=O)c1nc(-c2nccc3ccccc23)nc(O)c1O)C1CCCCC1,> 30

# Test system: Human immunodeficiency virus 1
# Test: as §3, with “INI-resistant” for “NRTI-resistant”, “11845” for “7401”
# Settings: not given
row,SMILES,Ratio IC50
1,C[C@@H](NC(=O)c1nc(-c2nccc3ccccc23)nc(O)c1O)C1CCCCC1,0.9

# Test system: not listed separately
# Test: Volume of distribution at steady state in C57BL/6 mouse at 2 mg/kg, iv or 5 mg/kg, po administered as single dose measured up to 24 hrs by LC-MS/MS analysis
# Type: ADME, organism-based
# Settings: in vivo, read-out: Vdss
row,SMILES,Vd [L/kg]
1,C[C@@H](NC(=O)c1nc(-c2nccc3ccccc23)nc(O)c1O)C1CCCCC1,0.8

# Test system: not listed separately
# Test: Cytotoxicity against phytohemagglutinin and interleukin-2-stimulated human PBMC cells assessed as reduction in cell viability measured after 7 days by MTS assay
# Type: cell-based
# Settings: not given
row,SMILES,CC50 at 168 h [µM]
1,O=C(NCC1CCCCC1)c1nc(-c2ccccn2)nc(O)c1O,2.6
2,C[C@@H](NC(=O)c1nc(-c2nccc3ccccc23)nc(O)c1O)C1CCCCC1,5

# Test system: not listed separately
# Test: Half life in mouse hepatocytes at 3 uM by LC-MS/MS analysis
# Type: ADME, cell-based, Hepatocyte
# Settings: not given
row,SMILES,half-life at 3 µM [h]
1,C[C@@H](NC(=O)c1nc(-c2nccc3ccccc23)nc(O)c1O)C1CCCCC1,1.7

# Test system: Human immunodeficiency virus 1
# Test: Antiviral activity against NRTI-resistant HIV1 7401
# Type: functional, organism-based
# Settings: Human immunodeficiency virus 1, 7401
row,SMILES,EC50 [µM]
1,C[C@@H](NC(=O)c1nc(-c2nccc3ccccc23)nc(O)c1O)C1CCCCC1,0.13

# Test system: not listed separately
# Test: Selectivity index, ratio of CC50 for human PBMC cells stimulated with phytohemagglutinin and interleukin-2 assessed as reduction in cell viability measured after 7 days by MTS assay to EC50 for wild-type HIV1 NL4-3 infected in human TZM-bl cells infected with supernatants from virus-infected human MT2 cells treated with compound for 48 to 72 hrs assessed as reduction in viral replication after 2 days by bright Glo-luciferase reporter gene assay based BiCycle assay
# Type: toxicity
# Settings: read-out: Ratio CC50/EC50
# Method in brief: as §2
row,SMILES,selectivity ratio at 7 days
1,O=C(NCC1CCCCC1)c1nc(-c2ccccn2)nc(O)c1O,2
2,C[C@@H](NC(=O)c1nc(-c2nccc3ccccc23)nc(O)c1O)C1CCCCC1,50

# Test system: not listed separately
# Test: Clearance in C57BL/6 mouse at 2 mg/kg, iv or 5 mg/kg, po administered as single dose measured up to 24 hrs by LC-MS/MS analysis
# Type: ADME, organism-based
# Settings: in vivo
row,SMILES,clearance [L/h/kg]
1,C[C@@H](NC(=O)c1nc(-c2nccc3ccccc23)nc(O)c1O)C1CCCCC1,1.81

# Molecular target: Cytochrome P450 3A4 (Homo sapiens, UniProt P08684)
# Test: Inhibition of human microsomal CYP3A4 expressed in baculovirus infected insect cells using luciferin-IPA as substrate preincubated with enzyme/substrate mixture for 30 mins followed by further incubation with NADPH for 30 mins by CYP450 luciferase Glo assay
# Type: ADME
# Settings: not given
# Cytochrome P450 3A4, sequence (P08684 whole entry): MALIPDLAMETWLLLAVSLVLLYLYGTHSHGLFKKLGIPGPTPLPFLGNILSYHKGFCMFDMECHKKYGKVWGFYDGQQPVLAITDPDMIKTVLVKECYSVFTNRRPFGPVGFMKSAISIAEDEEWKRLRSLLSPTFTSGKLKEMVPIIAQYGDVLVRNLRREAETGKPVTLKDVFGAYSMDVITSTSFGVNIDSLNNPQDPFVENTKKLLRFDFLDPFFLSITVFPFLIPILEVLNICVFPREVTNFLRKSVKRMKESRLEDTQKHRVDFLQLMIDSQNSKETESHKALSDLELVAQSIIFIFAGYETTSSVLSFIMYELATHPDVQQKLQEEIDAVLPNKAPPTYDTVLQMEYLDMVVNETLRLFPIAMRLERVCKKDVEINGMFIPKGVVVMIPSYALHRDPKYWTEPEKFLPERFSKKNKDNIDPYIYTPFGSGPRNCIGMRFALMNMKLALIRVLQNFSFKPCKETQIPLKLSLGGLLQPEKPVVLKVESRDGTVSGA
row,SMILES,IC50 [µM]
1,C[C@@H](NC(=O)c1nc(-c2nccc3ccccc23)nc(O)c1O)C1CCCCC1,> 30

# Test system: not listed separately
# Test: Half life in C57BL/6 mouse at 2 mg/kg, iv or 5 mg/kg, po administered as single dose measured up to 24 hrs by LC-MS/MS analysis
# Type: ADME, organism-based
# Settings: in vivo
row,SMILES,half-life [h]
1,C[C@@H](NC(=O)c1nc(-c2nccc3ccccc23)nc(O)c1O)C1CCCCC1,1.1

# Test system: not listed separately
# Test: Cytotoxicity against human HeLa cells assessed as reduction in cell viability
# Type: cell-based
# Settings: not given
row,SMILES,CC50 [µM]
1,O=C(NCC1CCCCC1)c1nc(-c2ccccn2)nc(O)c1O,3.6
2,C[C@@H](NC(=O)c1nc(-c2nccc3ccccc23)nc(O)c1O)C1CCCCC1,2.1

# Test system: Human immunodeficiency virus 1
# Test: as §1, with “Antiviral activity against” for “Selectivity index, ratio of CC50 for human HeLa cells assessed as reduction in cell viability to EC50 for”
# Type: functional, organism-based
# Settings: Human immunodeficiency virus 1, NL4-3, TZM
# Method in brief: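 Two-round cell assay over the full replication cycle: MT-2 T cells are infected with wild-type reference strain NL4-3 in the first round, and reporter TZM-bl cells are infected in the second round. Values are given as mean ± deviation.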
row,SMILES,EC50 [µM]
1,O=C(NCC1CCCCC1)c1nc(-c2ccccn2)nc(O)c1O,1.2
2,C[C@@H](NC(=O)c1nc(-c2nccc3ccccc23)nc(O)c1O)C1CCCCC1,0.1
